Active and inactive are the calls of the source. No cut-off for these calls is given here.

The record followed here is ChEMBL document CHEMBL4043170, “1-Acetyl-5-phenyl-1H-pyrrol-3-ylacetate: An aldose reductase inhibitor for the treatment of diabetic nephropathy” (Bioorg Med Chem Lett, 2017).

Assay [1] concerns HBZY-1. Briefly: Downregulation of collagen 4 levels in rat HBZY-1 cells at 0.3 to 0.9 uM by Western blot analysis. It counts as functional, cell-based. For orientation: Immunoblotting shows a protein as a band on a membrane.
The test system of assay [2] is Rattus norvegicus. Nature of the assay: Antidiabetic activity in STZ-induced diabetic nephropathy Wistar rat model assessed as increase in catalase level at 40 to 160 mg/kg administered daily for 8 weeks measured up to 8 weeks by ELISA. Format: functional, organism-based. In a few lines: (§1)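 Male Wistar rats (300±50 g), adapted under specific pathogen-free conditions with free access to food and water. STZ diabetic nephropathy counted if blood glucose ≥13.88 mM with raised urinary microalbumin. Groups: saline, untreated DN, 40, 80 or 160 mg/kg, and reference inhibitor 100 mg/kg. Dosed daily for eight weeks. Urine and blood sampled at weeks 2, 4, 6 and 8. Mean ± SD, n = 8.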

The test system of assay [3] is Rattus norvegicus. Briefly: Antidiabetic activity in STZ-induced diabetic nephropathy Wistar rat model assessed as reduction in urinary microalbumin level at 40 to 160 mg/kg administered daily for 8 weeks measured up to 8 weeks by ELISA. It counts as functional, organism-based. An outline of the steps: as §1
Assay [4] deals with HBZY-1. Briefly: Cytoprotective activity against HG-induced cell death in rat HBZY-1 cells assessed as […] at 0.3 uM by Annexin V-FITC/propidium iodide staining-based flow cytometric analysis (reference value: 2.83). Format: functional.
Assay [5] deals with Rattus norvegicus. Nature of the assay: Antidiabetic activity in STZ-induced diabetic nephropathy Wistar rat model assessed as decrease in laminin level at 40 to 160 mg/kg administered daily for 8 weeks measured up to 8 weeks by ELISA. On the technique in general: An ELISA detects its analyte on a solid surface through an enzyme-linked reagent.
The test system of assay [6] is Rattus norvegicus. Briefly: Antidiabetic activity in STZ-induced diabetic nephropathy Wistar rat model assessed as decrease in collagen 4 level at 40 to 160 mg/kg administered daily for 8 weeks measured up to 8 weeks by ELISA.
Assay [7] deals with Aldo-keto reductase family 1 member B1 (Homo sapiens) (UniProt P15121). Briefly: Uncompetitive inhibition of recombinant human AR at 60 to 140 nM in presence of various concentrations of DL-glyceraldehyde by Lineweaver-Burk plot analysis.
The subject of assay [8] is HBZY-1. Nature of the assay: Cytoprotective activity against HG-induced cell death in rat HBZY-1 cells assessed as […] at 0.3 to 0.9 uM by Hoechst staining-based analysis. It counts as functional. In a few lines: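 HBZY-1 rat mesangial cells grown in low-glucose DMEM (5.56 mM) with 10% FBS at 37°C and 5% CO2. Pretreated, then exposed to 33 mM glucose. 1×10^4 cells seeded per well, fixed in 70% ethanol for 20 min at room temperature, and stained with Hoechst for 5 min. Imaged by fluorescence microscopy at 400×.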

Assay [9] deals with Rattus norvegicus. Briefly: Antidiabetic activity in STZ-induced diabetic nephropathy Wistar rat model assessed as increase in total superoxide dismutase level at 40 to 160 mg/kg administered daily for 8 weeks measured up to 8 weeks by ELISA. Format: functional, organism-based. In a few lines:
as §1

In assay [10] the test system is HBZY-1. Briefly: Downregulation of laminin levels in rat HBZY-1 cells at 0.3 to 0.9 uM by Western blot analysis. Format: functional, cell-based.
Assay [11] concerns HBZY-1. Briefly: Cytoprotective activity against HG-induced cell death in rat HBZY-1 cells assessed as […] by measuring late apoptotic cells at 0.3 uM by Annexin V-FITC/propidium iodide staining-based flow cytometric analysis (reference value: 18.81%). Format: functional. On the technique in general: Flow cytometry measures light scatter and fluorescence of single cells or particles in a stream.

Assay [12] concerns HBZY-1. Briefly: Cytoprotective activity against HG-induced cell death in rat HBZY-1 cells assessed as […] by measuring early apoptotic cells at 0.3 uM by Annexin V-FITC/propidium iodide staining-based flow cytometric analysis (reference value: 8.13%). It counts as functional.
Assay [13] has as its system HBZY-1. Briefly: Cytoprotective activity against HG-induced cell death in rat HBZY-1 cells assessed as increase in apoptosis by measuring late apoptotic cells at 0.9 uM by Annexin V-FITC/propidium iodide staining-based flow cytometric analysis (reference value: 18.81%). Format: functional.
Assay [14] concerns HBZY-1. Briefly: Cytoprotective activity against HG-induced cell death in rat HBZY-1 cells assessed as […] by measuring early apoptotic cells at 0.6 uM by Annexin V-FITC/propidium iodide staining-based flow cytometric analysis (reference value: 8.13%). Format: functional.
Assay [15] concerns Rattus norvegicus. Briefly: Protection against […] in Wistar rat model assessed as reduction in glomerular mesangial hyperplasia at 40 to 160 mg/kg administered daily for 8 weeks measured after 8 weeks by hematoxylin/eosin dye-based analysis. It counts as functional, organism-based. An outline of the steps:
as §1

Assay [16] deals with HBZY-1. Briefly: Cytoprotective activity against HG-induced cell death in rat HBZY-1 cells assessed as […] at 0.6 uM by Annexin V-FITC/propidium iodide staining-based flow cytometric analysis (reference value: 2.83). It counts as functional.
Assay [17] has as its system Rattus norvegicus. Briefly: Antidiabetic activity in STZ-induced diabetic nephropathy Wistar rat model assessed as reduction in blood glucose level at 40 to 160 mg/kg administered daily for 8 weeks measured up to 8 weeks by ELISA. Format: functional, organism-based. An outline of the steps: as §1
Assay [18] concerns the target Aldo-keto reductase family 1 member B1 (Rattus norvegicus, UniProt P07943). Briefly: Inhibition of AR in Sprague-Dawley rat lens using DL-glyceraldehyde as substrate by spectrophotometric analysis. An outline of the steps:
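Inhibition is expressed relative to uninhibited enzyme activity, set as 100%. For the kinetic study, DL-glyceraldehyde was used at 0.083, 0.125, 0.25 and 1.0 mM. […] Results were analysed by Lineweaver-Burk double-reciprocal plots of 1/V against 1/S.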

Assay [19] has as its system HBZY-1. Briefly: Cytoprotective activity against HG-induced cell death in rat HBZY-1 cells assessed as […] by measuring early apoptotic cells at 0.9 uM by Annexin V-FITC/propidium iodide staining-based flow cytometric analysis (reference value: 8.13%). It counts as functional.
The test system of assay [20] is HBZY-1. Briefly: Cytoprotective activity against HG-induced cell death in rat HBZY-1 cells assessed as increase in apoptosis by measuring late apoptotic cells at 0.6 uM by Annexin V-FITC/propidium iodide staining-based flow cytometric analysis (reference value: 18.81%). Format: functional.
Assay [21] deals with HBZY-1. Briefly: Cytoprotective activity against HG-induced cell death in rat HBZY-1 cells at 0.3 to 0.9 uM after 24 to 96 hrs by MTT assay. It counts as functional, cell-based.
Assay [22] concerns Rattus norvegicus. Nature of the assay: Antidiabetic activity in STZ-induced diabetic nephropathy Wistar rat model assessed as increase in total antioxidant capacity at 40 to 160 mg/kg administered daily for 8 weeks measured up to 8 weeks by ELISA. Format: functional, organism-based. In a few lines:
as §1

Assay [23] relates to HBZY-1. Nature of the assay: Cytoprotective activity against HG-induced cell death in rat HBZY-1 cells assessed as […] at 0.9 uM by Annexin V-FITC/propidium iodide staining-based flow cytometric analysis (reference value: 2.83). Format: functional.
Assay [24] deals with Rattus norvegicus. Briefly: Antidiabetic activity in STZ-induced diabetic nephropathy Wistar rat model assessed as increase in glutathione level at 40 to 160 mg/kg administered daily for 8 weeks measured up to 8 weeks by ELISA. It counts as functional, organism-based. An outline of the steps:
as §1

The test system of assay [25] is HBZY-1. Briefly: Cytoprotective activity against HG-induced cell death in rat HBZY-1 cells at 0.9 uM after 24 to 96 hrs by MTT assay. Format: functional, cell-based.
The test system of assay [26] is HBZY-1. Briefly: Cytoprotective activity against HG-induced cell death in rat HBZY-1 cells assessed as increase in apoptosis by measuring late apoptotic cells at 10 uM by Annexin V-FITC/propidium iodide staining-based flow cytometric analysis (reference value: 18.18%). It counts as functional.
The test system of assay [27] is HBZY-1. Nature of the assay: Cytoprotective activity against HG-induced cell death in rat HBZY-1 cells assessed as […] by measuring early apoptotic cells at 10 uM by Annexin V-FITC/propidium iodide staining-based flow cytometric analysis (reference value: 8.13%). It counts as functional.

`CC(=O)Oc1cc(-c2ccccc2)n(C(C)=O)c1`: the outcome with HBZY-1 [1], in the assay on Rattus norvegicus [2], with Rattus norvegicus [3], in the assay with Rattus norvegicus [5], with Rattus norvegicus [6] and in the assay with HBZY-1 [8] was Active. Further, the result with Rattus norvegicus [9], in the assay with HBZY-1 [10], in the assay on Rattus norvegicus [15], in the assay with Rattus norvegicus [17], in the assay with HBZY-1 [21] and in the assay on Rattus norvegicus [22] was Active. For the same compound, the result with Rattus norvegicus [24] and in the assay with HBZY-1 [25] was Active. In addition, the “fold change (FC)” value came out at 2.29 in the assay on HBZY-1 [4], 2.07 in the assay with HBZY-1 [16] and 1.93 in the assay on HBZY-1 [23]. The inhibition result in assay [7] was “Active”. Further, the Activity is on record as 13.67% in the assay with HBZY-1 [11]; 8.18% in the assay with HBZY-1 [12]; 8.45% in the assay with HBZY-1 [13]; 5.66% in the assay with HBZY-1 [14]; 9.97% in the assay on HBZY-1 [19]; 10.31% in the assay on HBZY-1 [20]. In addition, the IC50 – broadly, the midpoint of a concentration-inhibition curve – in assay [18] was 22.3 nM.
`CC(/C=C1\SC(=S)N(CC(=O)O)C1=O)=C\c1ccccc1`: the result in the assay on HBZY-1 [1] and in the assay on HBZY-1 [10] was Active. For the same compound, the Activity with HBZY-1 [26] came to 8.31%; with HBZY-1 [27], 8.98%. Also, the “fold change (FC)” value with HBZY-1 [23] is reported as 1.81.
